From ChEMBL document CHEMBL1124366, “Synthesis and biological properties of N63-carboxamides of teicoplanin antibiotics. Structure-activity relationships” (J Med Chem, 1989)
Converted amounts (≈) assume the structure as drawn.

Key:
Assay type in all cases: functional
[1] = tested on: Streptococcus pyogenes; assay: In vivo effective dose given perorally to mice infected with Streptococcus pyogenes C 203; settings: po
Outline: (§1)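 Mice (five per treatment group, five groups) infected intraperitoneally with about 10⁵ cells of Strep. pyogenes C 203, about 100× the LD50. ED50 (mg/kg) was calculated from the percentage of mice surviving at each dose on day 7.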

[2] = tested on: Streptococcus pyogenes; assay: Subcutaneously administration into mice infected with Streptococcus pyogenes C 203; settings: sc; outline: as §1
[3] = tested on: Staphylococcus epidermidis; assay: In vitro minimum inhibitory concentration against Staphylococcus epidermis ATCC 12228
[4] = tested on: Staphylococcus aureus; assay: In vitro minimum inhibitory concentration against Staphylococcus aureus Tour
[5] = tested on: Streptococcus pneumoniae; assay: In vitro minimum inhibitory concentration against Streptococcus pneumoniae UC41
[6] = tested on: Streptococcus pyogenes; assay: In vitro minimum inhibitory concentration against Streptococcus pyogenes C 203
[7] = tested on: Enterococcus faecalis; assay: In vitro minimum inhibitory concentration against Streptococcus faecalis ATCC 7080
[8] = tested on: Staphylococcus haemolyticus; assay: In vitro minimum inhibitory concentration against Staphylococcus hemolyticus 602 cell line; settings: strain 602
[9] = tested on: Escherichia coli; assay: In vitro minimum inhibitory concentration against Escherichia coli SKF 12140
[10] = tested on: Proteus vulgaris; assay: In vitro minimum inhibitory concentration against Proteus vulgaris X 19 ATCC 881

Row | MIC [3] [µg/mL] | MIC [4] [µg/mL] | MIC [5] [µg/mL] | MIC [6] [µg/mL] | MIC [7] [µg/mL] | MIC [9] [µg/mL] | MIC [10] [µg/mL] | SMILES | ED50 [1] [mg/kg] | ED50 [2] [mg/kg] | MIC [8] [µg/mL]
1 | 0.06 (≈ 0.0293 µM) | 0.25 (≈ 0.122 µM) | 0.06 (≈ 0.0293 µM) | 0.06 (≈ 0.0293 µM) | 0.12 (≈ 0.0586 µM) | – | – | CCCCN(CCCC)CCCNC(=O)[C@H]1NC(=O)[C@H]2NC(=O)[C@H](NC(=O)[C@@H]3NC(=O)[C@H]4NC(=O)[C@@H](Cc5ccc(c(Cl)c5)Oc5cc3cc(c5O[C@@H]3O[C@@H](CO)[C@@H](O)[C@H](O)[C@@H]3NC(=O)CCCCCCC(C)C)Oc3ccc(cc3Cl)[C@H]2O[C@@H]2O[C@@H](CO)[C@@H](O)[C@H](O)[C@@H]2NC(C)=O)NC(=O)[C@H](N)c2ccc(O)c(c2)Oc2cc(O)cc4c2)c2ccc(O)c(c2)-c2c(O[C@H]3O[C@H](CO)[C@@H](O)[C@@H](O)[C@@H]3O)cc(O)cc21 | 300 | 0.1 | –
2 | 0.12 (≈ 0.0612 µM) | 0.12 (≈ 0.0612 µM) | 0.12 (≈ 0.0612 µM) | 0.06 (≈ 0.0306 µM) | 0.06 (≈ 0.0306 µM) | – | – | CC(=O)N[C@@H]1[C@H](O[C@@H]2c3ccc(c(Cl)c3)Oc3cc4cc(c3O[C@@H]3O[C@@H](CO)[C@@H](O)[C@H](O)[C@@H]3NC(=O)CCCCCCC(C)C)Oc3ccc(cc3Cl)C[C@H]3NC(=O)[C@H](N)c5ccc(O)c(c5)Oc5cc(O)cc(c5)[C@H](NC3=O)C(=O)N[C@H]4C(=O)N[C@H]3C(=O)N[C@@H]2C(=O)N[C@H](C(=O)N2CCN(C)CC2)c2cc(O)cc(O[C@H]4O[C@H](CO)[C@@H](O)[C@@H](O)[C@@H]4O)c2-c2cc3ccc2O)O[C@@H](CO)[C@@H](O)[C@@H]1O | 115 | < 0.03 | –
3 | 0.12 (≈ 0.0598 µM) | 0.5 (≈ 0.249 µM) | 0.12 (≈ 0.0598 µM) | 0.06 (≈ 0.0299 µM) | 0.25 (≈ 0.125 µM) | – | – | CCCCC/C=C/CCC(=O)N[C@@H]1[C@H](Oc2c3cc4cc2Oc2ccc(cc2Cl)[C@@H](O[C@@H]2O[C@@H](CO)[C@@H](O)[C@H](O)[C@@H]2NC(C)=O)[C@@H]2NC(=O)[C@H](NC(=O)[C@@H]4NC(=O)[C@H]4NC(=O)[C@@H](Cc5ccc(c(Cl)c5)O3)NC(=O)[C@H](N)c3ccc(O)c(c3)Oc3cc(O)cc4c3)c3ccc(O)c(c3)-c3c(O[C@H]4O[C@H](CO)[C@@H](O)[C@@H](O)[C@@H]4O)cc(O)cc3[C@@H](C(=O)NC(CCC(=O)O)C(=O)O)NC2=O)O[C@@H](CO)[C@@H](O)[C@@H]1O (some centres undefined) | – | – | 4 (≈ 1.99 µM)
4 | 0.06 (≈ 0.04 µM) | 0.12 (≈ 0.0801 µM) | 0.25 (≈ 0.167 µM) | 0.25 (≈ 0.167 µM) | 0.5 (≈ 0.334 µM) | 128 (≈ 85.4 µM) | > 128 | CC(=O)NC1C(O[C@@H]2c3ccc(c(Cl)c3)Oc3cc4cc(c3O)Oc3ccc(cc3Cl)C[C@H]3NC(=O)[C@H](N)c5ccc(O)c(c5)Oc5cc(O)cc(c5)[C@H](NC3=O)C(=O)N[C@H]4C(=O)N[C@H]3C(=O)N[C@@H]2C(=O)N[C@H](C(=O)NCCN2CCCC2)c2cc(O)cc(O)c2-c2cc3ccc2O)OC(CO)C(O)C1O (some centres undefined) | – | 2.2 | –
5 | 0.12 (≈ 0.0807 µM) | 0.5 (≈ 0.336 µM) | 1 (≈ 0.672 µM) | 0.25 (≈ 0.168 µM) | 1 (≈ 0.672 µM) | 128 (≈ 86.1 µM) | > 128 | CCOC(=O)CNC(=O)[C@H]1NC(=O)[C@H]2NC(=O)[C@H](NC(=O)[C@@H]3NC(=O)[C@H]4NC(=O)[C@@H](Cc5ccc(c(Cl)c5)Oc5cc3cc(c5O)Oc3ccc(cc3Cl)[C@H]2O[C@@H]2O[C@@H](CO)[C@@H](O)[C@H](O)[C@@H]2NC(C)=O)NC(=O)[C@H](N)c2ccc(O)c(c2)Oc2cc(O)cc4c2)c2ccc(O)c(c2)-c2c(O)cc(O)cc21 | – | 5 | –
6 | 0.25 (≈ 0.131 µM) | 0.12 (≈ 0.0629 µM) | 0.06 (≈ 0.0315 µM) | 0.06 (≈ 0.0315 µM) | 0.12 (≈ 0.0629 µM) | – | – | CC(=O)N[C@@H]1[C@H](O[C@@H]2c3ccc(c(Cl)c3)Oc3cc4cc(c3O[C@@H]3O[C@@H](CO)[C@@H](O)[C@H](O)[C@@H]3NC(=O)CCCCCCC(C)C)Oc3ccc(cc3Cl)C[C@H]3NC(=O)[C@H](N)c5ccc(O)c(c5)Oc5cc(O)cc(c5)[C@H](NC3=O)C(=O)N[C@H]4C(=O)N[C@H]3C(=O)N[C@@H]2C(=O)N[C@H](C(=O)N(C)C)c2cc(O)cc(O[C@H]4O[C@H](CO)[C@@H](O)[C@@H](O)[C@@H]4O)c2-c2cc3ccc2O)O[C@@H](CO)[C@@H](O)[C@@H]1O | 139 | 0.08 | –
7 | 0.12 (≈ 0.0604 µM) | 0.12 (≈ 0.0604 µM) | 0.06 (≈ 0.0302 µM) | 0.06 (≈ 0.0302 µM) | 0.12 (≈ 0.0604 µM) | – | – | CC(=O)N[C@@H]1[C@H](O[C@@H]2c3ccc(c(Cl)c3)Oc3cc4cc(c3O[C@@H]3O[C@@H](CO)[C@@H](O)[C@H](O)[C@@H]3NC(=O)CCCCCCC(C)C)Oc3ccc(cc3Cl)C[C@H]3NC(=O)[C@H](N)c5ccc(O)c(c5)Oc5cc(O)cc(c5)[C@H](NC3=O)C(=O)N[C@H]4C(=O)N[C@H]3C(=O)N[C@@H]2C(=O)N[C@H](C(=O)NC2CN4CCC2CC4)c2cc(O)cc(O[C@H]4O[C@H](CO)[C@@H](O)[C@@H](O)[C@@H]4O)c2-c2cc3ccc2O)O[C@@H](CO)[C@@H](O)[C@@H]1O (some centres undefined) | 173 | 0.07 | –
8 | 0.06 (≈ 0.0396 µM) | 0.12 (≈ 0.0792 µM) | 0.5 (≈ 0.33 µM) | 0.12 (≈ 0.0792 µM) | 0.25 (≈ 0.165 µM) | 64 (≈ 42.3 µM) | 128 (≈ 84.5 µM) | CCN(CC)CCCNC(=O)[C@H]1NC(=O)[C@H]2NC(=O)[C@H](NC(=O)[C@@H]3NC(=O)[C@H]4NC(=O)[C@@H](Cc5ccc(c(Cl)c5)Oc5cc3cc(c5O)Oc3ccc(cc3Cl)[C@H]2O[C@@H]2O[C@@H](CO)[C@@H](O)[C@H](O)[C@@H]2NC(C)=O)NC(=O)[C@H](N)c2ccc(O)c(c2)Oc2cc(O)cc4c2)c2ccc(O)c(c2)-c2c(O)cc(O)cc21 | – | 0.95 | –
9 | 0.25 (≈ 0.127 µM) | 0.12 (≈ 0.0611 µM) | 0.12 (≈ 0.0611 µM) | 0.06 (≈ 0.0305 µM) | 0.12 (≈ 0.0611 µM) | – | – | CC(=O)N[C@@H]1[C@H](O[C@@H]2c3ccc(c(Cl)c3)Oc3cc4cc(c3O[C@@H]3O[C@@H](CO)[C@@H](O)[C@H](O)[C@@H]3NC(=O)CCCCCCC(C)C)Oc3ccc(cc3Cl)C[C@H]3NC(=O)[C@H](N)c5ccc(O)c(c5)Oc5cc(O)cc(c5)[C@H](NC3=O)C(=O)N[C@H]4C(=O)N[C@H]3C(=O)N[C@@H]2C(=O)N[C@H](C(=O)N2CCSCC2)c2cc(O)cc(O[C@H]4O[C@H](CO)[C@@H](O)[C@@H](O)[C@@H]4O)c2-c2cc3ccc2O)O[C@@H](CO)[C@@H](O)[C@@H]1O | 220 | 0.08 | –
10 | 0.12 (≈ 0.0602 µM) | 0.12 (≈ 0.0602 µM) | 0.12 (≈ 0.0602 µM) | 0.06 (≈ 0.0301 µM) | 0.12 (≈ 0.0602 µM) | – | – | CC(=O)N[C@@H]1[C@H](O[C@@H]2c3ccc(c(Cl)c3)Oc3cc4cc(c3O[C@@H]3O[C@@H](CO)[C@@H](O)[C@H](O)[C@@H]3NC(=O)CCCCCCC(C)C)Oc3ccc(cc3Cl)C[C@H]3NC(=O)[C@H](N)c5ccc(O)c(c5)Oc5cc(O)cc(c5)[C@H](NC3=O)C(=O)N[C@H]4C(=O)N[C@H]3C(=O)N[C@@H]2C(=O)N[C@H](C(=O)NCCN2CCOCC2)c2cc(O)cc(O[C@H]4O[C@H](CO)[C@@H](O)[C@@H](O)[C@@H]4O)c2-c2cc3ccc2O)O[C@@H](CO)[C@@H](O)[C@@H]1O | 300 | 0.08 | –
11 | 0.12 (≈ 0.062 µM) | 0.12 (≈ 0.062 µM) | 0.12 (≈ 0.062 µM) | 0.12 (≈ 0.062 µM) | 0.25 (≈ 0.129 µM) | – | – | CC(=O)N[C@@H]1[C@H](O[C@@H]2c3ccc(c(Cl)c3)Oc3cc4cc(c3O[C@@H]3O[C@@H](CO)[C@@H](O)[C@H](O)[C@@H]3NC(=O)CCCCCCC(C)C)Oc3ccc(cc3Cl)C[C@H]3NC(=O)[C@H](N)c5ccc(O)c(c5)Oc5cc(O)cc(c5)[C@H](NC3=O)C(=O)N[C@H]4C(=O)N[C@H]3C(=O)N[C@@H]2C(=O)N[C@H](C(=O)NCC(=O)O)c2cc(O)cc(O[C@H]4O[C@H](CO)[C@@H](O)[C@@H](O)[C@@H]4O)c2-c2cc3ccc2O)O[C@@H](CO)[C@@H](O)[C@@H]1O | > 300 | 0.23 | –
12 | 0.06 (≈ 0.0407 µM) | 0.25 (≈ 0.17 µM) | 2 (≈ 1.36 µM) | 0.25 (≈ 0.17 µM) | 0.5 (≈ 0.339 µM) | > 128 | > 128 | COC(=O)CNC(=O)[C@H]1NC(=O)[C@H]2NC(=O)[C@H](NC(=O)[C@@H]3NC(=O)[C@H]4NC(=O)[C@@H](Cc5ccc(c(Cl)c5)Oc5cc3cc(c5O)Oc3ccc(cc3Cl)[C@H]2O[C@@H]2O[C@@H](CO)[C@@H](O)[C@H](O)[C@@H]2NC(C)=O)NC(=O)[C@H](N)c2ccc(O)c(c2)Oc2cc(O)cc4c2)c2ccc(O)c(c2)-c2c(O)cc(O)cc21 | – | 7 | –
13 | 0.12 (≈ 0.0607 µM) | 0.12 (≈ 0.0607 µM) | 0.12 (≈ 0.0607 µM) | 0.06 (≈ 0.0304 µM) | 0.12 (≈ 0.0607 µM) | – | – | CC(=O)N[C@@H]1[C@H](O[C@@H]2c3ccc(c(Cl)c3)Oc3cc4cc(c3O[C@@H]3O[C@@H](CO)[C@@H](O)[C@H](O)[C@@H]3NC(=O)CCCCCCC(C)C)Oc3ccc(cc3Cl)C[C@H]3NC(=O)[C@H](N)c5ccc(O)c(c5)Oc5cc(O)cc(c5)[C@H](NC3=O)C(=O)N[C@H]4C(=O)N[C@H]3C(=O)N[C@@H]2C(=O)N[C@H](C(=O)NCCN2CCCC2)c2cc(O)cc(O[C@H]4O[C@H](CO)[C@@H](O)[C@@H](O)[C@@H]4O)c2-c2cc3ccc2O)O[C@@H](CO)[C@@H](O)[C@@H]1O | 173 | 0.06 | –
